Results from ChEMBL document CHEMBL1157506, “Synthesis and pharmacological characterization of chiral pyrrolidinylfuran derivatives: the discovery of new functionally selective muscarinic agonists” (J Med Chem, 2008).

Experiments:
[1] = Antagonist activity at muscarinic M1/M4 receptor in guinea pig lung assessed as effect on tissue contraction; type: functional, Cavia porcellus
[2] = Antagonist activity at muscarinic M3 receptor in guinea pig ileum assessed as effect on tissue tension changes; type: functional, Cavia porcellus
Summary of the method: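 Guinea pig ileum with isotonic recording of tension changes and 30 min equilibration. Dose-response curves to arecaidine propargyl ester taken at 30 min intervals; the first is discarded and the second serves as control. Responses are expressed as % of the maximal control-curve response, with parallel tissues given only the reference agonist to check sensitivity.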

[3] = target: T1, Muscarinic acetylcholine receptor M1 (Homo sapiens, UniProt P11229); assay: Displacement of [3H]NMS from human muscarinic M1 receptor expressed in CHO cells by liquid scintillation counter; type: cell-based
T1 sequence (P11229 whole entry): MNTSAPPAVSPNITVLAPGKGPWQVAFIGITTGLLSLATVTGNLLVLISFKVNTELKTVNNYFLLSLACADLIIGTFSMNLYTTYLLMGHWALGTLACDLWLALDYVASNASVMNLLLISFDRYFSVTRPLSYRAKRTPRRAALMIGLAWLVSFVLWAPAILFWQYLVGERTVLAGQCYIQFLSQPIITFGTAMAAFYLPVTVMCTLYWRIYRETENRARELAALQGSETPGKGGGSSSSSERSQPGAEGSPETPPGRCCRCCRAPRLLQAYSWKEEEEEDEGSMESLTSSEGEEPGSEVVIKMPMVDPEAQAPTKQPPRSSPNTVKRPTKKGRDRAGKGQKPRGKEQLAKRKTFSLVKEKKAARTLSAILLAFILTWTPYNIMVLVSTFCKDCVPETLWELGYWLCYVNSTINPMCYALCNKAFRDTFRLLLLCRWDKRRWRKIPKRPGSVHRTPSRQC

[4] = target: T2, Muscarinic acetylcholine receptor M2 (Homo sapiens, UniProt P08172); assay: Displacement of [3H]NMS from human muscarinic M2 receptor expressed in CHO cells by liquid scintillation counter; type: cell-based
T2 sequence (P08172 whole entry): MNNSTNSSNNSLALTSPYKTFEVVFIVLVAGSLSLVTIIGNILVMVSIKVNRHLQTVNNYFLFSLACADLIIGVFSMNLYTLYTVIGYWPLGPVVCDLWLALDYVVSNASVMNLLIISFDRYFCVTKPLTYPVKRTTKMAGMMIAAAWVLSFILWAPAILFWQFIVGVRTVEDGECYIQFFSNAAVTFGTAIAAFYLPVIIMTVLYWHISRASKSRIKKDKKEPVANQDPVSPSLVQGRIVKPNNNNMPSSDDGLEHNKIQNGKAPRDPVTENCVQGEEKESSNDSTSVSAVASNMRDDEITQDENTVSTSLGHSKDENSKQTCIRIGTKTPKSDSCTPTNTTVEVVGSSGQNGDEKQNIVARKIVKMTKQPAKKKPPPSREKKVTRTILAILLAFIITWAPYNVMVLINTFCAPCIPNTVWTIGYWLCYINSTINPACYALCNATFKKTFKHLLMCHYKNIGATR
Summary of the method: (§1)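 Membrane protein was 70 µg/mL for hm2, 50 µg/mL for hm4 and 25 µg/mL for hm5. Incubation was 120 min at room temperature in 25 mM sodium phosphate with 5 mM MgCl2, pH 7.4. GF/C filtration and scintillation counting followed; duplicates.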

[5] = target: Muscarinic acetylcholine receptor M3 (Homo sapiens, UniProt P20309); assay: Displacement of [3H]NMS from human muscarinic M3 receptor expressed in CHO cells by liquid scintillation counter; type: cell-based
[6] = target: T3, Muscarinic acetylcholine receptor M4 (Homo sapiens, UniProt P08173); assay: Displacement of [3H]NMS from human muscarinic M4 receptor expressed in CHO cells by liquid scintillation counter; type: cell-based; summary of the method: as §1
T3 sequence (P08173 whole entry): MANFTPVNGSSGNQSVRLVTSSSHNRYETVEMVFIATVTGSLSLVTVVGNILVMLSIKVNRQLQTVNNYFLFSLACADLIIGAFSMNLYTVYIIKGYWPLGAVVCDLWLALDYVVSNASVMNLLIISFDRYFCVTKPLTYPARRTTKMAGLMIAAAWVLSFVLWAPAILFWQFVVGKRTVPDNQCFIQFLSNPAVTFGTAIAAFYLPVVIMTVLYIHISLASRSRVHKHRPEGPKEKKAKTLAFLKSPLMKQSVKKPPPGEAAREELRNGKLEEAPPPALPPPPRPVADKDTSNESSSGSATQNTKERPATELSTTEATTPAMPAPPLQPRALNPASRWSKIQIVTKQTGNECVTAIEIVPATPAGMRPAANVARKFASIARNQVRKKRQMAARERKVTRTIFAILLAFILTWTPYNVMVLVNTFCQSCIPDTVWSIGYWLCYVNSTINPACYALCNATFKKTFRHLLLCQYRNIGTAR

[7] = target: T4, Muscarinic acetylcholine receptor M5 (Homo sapiens, UniProt P08912); assay: Displacement of [3H]NMS from human muscarinic M5 receptor expressed in CHO cells by liquid scintillation counter; type: cell-based; summary of the method: as §1
T4 sequence (P08912 whole entry): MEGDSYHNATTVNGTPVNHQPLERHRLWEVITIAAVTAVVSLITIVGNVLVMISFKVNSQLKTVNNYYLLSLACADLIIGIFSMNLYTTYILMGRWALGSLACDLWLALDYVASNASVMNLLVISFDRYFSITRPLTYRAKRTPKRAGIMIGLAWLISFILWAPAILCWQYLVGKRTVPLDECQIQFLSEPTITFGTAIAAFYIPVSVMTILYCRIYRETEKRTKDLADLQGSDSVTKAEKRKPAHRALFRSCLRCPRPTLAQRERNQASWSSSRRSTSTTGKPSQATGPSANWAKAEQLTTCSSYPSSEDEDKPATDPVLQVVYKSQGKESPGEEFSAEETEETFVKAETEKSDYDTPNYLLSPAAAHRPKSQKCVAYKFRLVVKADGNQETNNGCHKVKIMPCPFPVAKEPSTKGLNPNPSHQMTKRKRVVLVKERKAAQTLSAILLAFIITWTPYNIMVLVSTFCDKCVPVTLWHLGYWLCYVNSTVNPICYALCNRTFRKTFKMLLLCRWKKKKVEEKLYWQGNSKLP

[8] = Antagonist activity at muscarinic M1/M4 receptor in New Zealanda white rabbit vas deferens assessed as effect on isometric tissue contraction; type: functional, Oryctolagus cuniculus
Summary of the method: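 Rabbit vas deferens bathed at 30 °C with 10^-6 M yohimbine and 10^-8 M tripitramine to block α2-adrenoceptors and M2 receptors. Electrically stimulated with square-wave pulses (0.1 ms, 2 Hz, 10-15 V) and equilibrated 1 h. Isometric contractions recorded during a cumulative dose-response curve to McN-A-343. Responses are expressed as % of maximal control-curve response, with parallel reference-agonist-only tissues run.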

Cavia porcellus [9] = species: Cavia porcellus; assay: Intrinsic activity at muscarinic M2 receptor in guinea pig atrium assessed as effect on inotropic activity relative to control; type: tissue-based; settings: Cardiac atrium
Summary of the method: (§2)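 Left atria in PSS at 30 °C, paced via platinum electrodes (1 ms, 1 Hz, 5-10 V). Inotropic force recorded isometrically after 2 h equilibration. A cumulative APE reference curve was obtained, then cumulative agonist curves. Responses are expressed as % of the control maximal response.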

[10] = Agonist activity at muscarinic M2 receptor in guinea pig atrium assessed as effect on inotropic activity; type: functional, Cavia porcellus, Cardiac atrium; summary of the method: as §2
Cavia porcellus [11] = species: Cavia porcellus; assay: Intrinsic activity at muscarinic M1/M4 receptor in guinea pig lung assessed as effect on tissue contraction relative to control
[12] = Agonist activity at muscarinic M1/M4 receptor in guinea pig lung assessed as effect on tissue contraction; type: functional, Cavia porcellus
Oryctolagus cuniculus = species: Oryctolagus cuniculus; assay: Intrinsic activity at muscarinic M1/M4 receptor in New Zealanda white rabbit vas deferens assessed as effect on isometric tissue contraction relative to control; type: tissue-based
Summary of the method: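 Vas deferens in solution with 10^-6 M yohimbine and 10^-8 M tripitramine at 30 °C, field-stimulated (0.1 ms, 2 Hz, 10-15 V). Contractions recorded isometrically after 1 h equilibration. A cumulative McN-A-343 reference curve was built, then cumulative curves to the test agonist. Responses are expressed as % of the control curve's maximum. Parallel reference-only tissues served as sensitivity checks.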

Cavia porcellus [13] = species: Cavia porcellus; assay: Intrinsic activity at muscarinic M3 receptor in guinea pig ileum assessed as effect on tissue tension changes relative to control; type: tissue-based
Summary of the method: (§3)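 Ileum tension changes recorded isotonically after 30 min equilibration. APE curves were run at 30 min intervals; the first was discarded and the second was taken as control. Cumulative agonist curves followed, with responses expressed as % of the control maximum. Parallel reference-only tissues served as sensitivity checks.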

[14] = Agonist activity at muscarinic M3 receptor in guinea pig ileum assessed as effect on tissue tension changes; type: functional, Cavia porcellus; summary of the method: as §3

Muscarinic acetylcholine receptor M3, sequence (P20309 whole entry): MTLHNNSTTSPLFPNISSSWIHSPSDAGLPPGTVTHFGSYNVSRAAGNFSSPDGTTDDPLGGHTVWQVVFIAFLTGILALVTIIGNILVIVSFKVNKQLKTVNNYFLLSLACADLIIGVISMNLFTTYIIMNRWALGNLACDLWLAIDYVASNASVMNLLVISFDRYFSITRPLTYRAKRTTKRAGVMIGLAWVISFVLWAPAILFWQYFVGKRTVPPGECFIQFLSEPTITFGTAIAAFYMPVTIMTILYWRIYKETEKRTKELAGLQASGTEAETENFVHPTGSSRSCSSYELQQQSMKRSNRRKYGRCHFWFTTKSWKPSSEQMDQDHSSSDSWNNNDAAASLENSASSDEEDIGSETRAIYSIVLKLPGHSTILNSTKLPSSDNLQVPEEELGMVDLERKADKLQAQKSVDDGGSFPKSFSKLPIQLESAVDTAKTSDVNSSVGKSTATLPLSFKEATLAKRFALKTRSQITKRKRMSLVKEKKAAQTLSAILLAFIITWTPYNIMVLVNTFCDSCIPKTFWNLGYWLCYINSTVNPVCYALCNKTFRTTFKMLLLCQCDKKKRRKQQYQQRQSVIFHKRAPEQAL

Row | SMILES | pKb [1] | pKb [2] | Ki [3] | Ki [4] | Ki [5] | Ki [6] | Ki [7] | pKb [8] | Intrinsic activity (Cavia porcellus [9]) | pD2 [10] | Intrinsic activity (Cavia porcellus [11]) | pD2 [12] | Intrinsic activity (Oryctolagus cuniculus) | A50 (Cavia porcellus [9]) | Intrinsic activity (Cavia porcellus [13]) | pD2 [14]
1 | Cc1ccc([C@@H]2CCCN2C)o1 | <5 | <5 | 36.3 µM | 15.8 µM | 33.1 µM | 47.9 µM | 39.8 µM | <5 | 0.47 | 6.6 | – | – | – | – | – | –
2 | Cc1ccc(C2CCCN2C)o1 (racemic) | <5 | <5 | 26.9 µM | 14.5 µM | 22.9 µM | 24.5 µM | 21.9 µM | – | 0.37 | 6.31 | – | – | – | – | – | –
3 | Cc1ccc([C@@H]2CCC[N+]2(C)C)o1.[I-] | 5.96 | 7.82 | 5.62 µM | 1.66 µM | 2.69 µM | 5.13 µM | 3.63 µM | 5.9 | 0.42 | 7.49 | – | – | – | – | – | –
4 | Cc1ccc([C@H]2CCCN2)o1 | – | – | 14.5 µM | 3.24 µM | 12 µM | 29.5 µM | 15.8 µM | – | – | 6.71 | 0.32 | 5.45 | 1 | 1 | 1 | 6.16
